Assay results taken from ChEMBL document CHEMBL1671789, “Evaluation of quinazoline analogues as glucocerebrosidase inhibitors with chaperone activity” (J Med Chem, 2011).
Positions count from the first letter of the chain named. The source made the active and inactive calls.

Key:
[1] = target: T1, Lysosomal acid glucosylceramidase (Homo sapiens) (UniProt P04062); experiment: Increase of GCase trafficking to lysosomes in human fibroblast cells assessed as colocalization of Gcase with Lamp2 at 10 uM after 5 days by immunofluorescence method; format: cell-based
T1 sequence (whole entry): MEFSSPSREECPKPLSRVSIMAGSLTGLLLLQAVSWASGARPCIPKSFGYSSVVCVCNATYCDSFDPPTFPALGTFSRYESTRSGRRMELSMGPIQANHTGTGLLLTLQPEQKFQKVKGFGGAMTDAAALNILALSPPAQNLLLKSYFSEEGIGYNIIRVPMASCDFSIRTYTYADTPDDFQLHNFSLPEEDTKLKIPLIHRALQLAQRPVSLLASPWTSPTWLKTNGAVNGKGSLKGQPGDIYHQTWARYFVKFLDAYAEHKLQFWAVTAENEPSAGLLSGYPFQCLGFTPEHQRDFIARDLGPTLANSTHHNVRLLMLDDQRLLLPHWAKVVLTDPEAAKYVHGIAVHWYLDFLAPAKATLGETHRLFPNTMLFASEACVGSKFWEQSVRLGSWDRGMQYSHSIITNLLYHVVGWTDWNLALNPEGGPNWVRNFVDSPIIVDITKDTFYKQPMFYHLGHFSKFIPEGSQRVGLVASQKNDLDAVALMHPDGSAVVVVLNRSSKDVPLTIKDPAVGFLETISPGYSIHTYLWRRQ
Procedure, shortened: (§1)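 Primary dermal fibroblasts from N370S/N370S Gaucher patients and a control, in chamber slides. Compounds given for five days, range 1 nM to 25 μM. Cells fixed in 3% paraformaldehyde and permeabilized with 0.1% Triton-X. Stained with rabbit anti-GCase R386 (1:500) and mouse anti-LAMP1 or LAMP-2 (1:100), then Alexa-conjugated secondaries and DAPI. Imaged by confocal microscopy for GC/LAMP2 colocalization.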

[2] = target: T1, Lysosomal acid glucosylceramidase (Homo sapiens)
[3] = target: T1, Lysosomal acid glucosylceramidase (Homo sapiens); remark: listed apart in the source
[4] = Inhibition of alpha-glucosidase
[5] = target: T1, Lysosomal acid glucosylceramidase (Homo sapiens); remark: listed apart in the source
[6] = target: T1, Lysosomal acid glucosylceramidase (Homo sapiens); remark: listed apart in the source
[7] = test system: T2, Lysosomal acid glucosylceramidase (Homo sapiens), P04062 [N409S]; experiment: Increase of GCase N370S mutant trafficking to lysosomes in human fibroblast cells assessed as colocalization of Gcase with Lamp2 at 10 uM after 5 days by immunofluorescence method; format: cell-based; procedure, shortened: as §1
T2 sequence (whole entry): T1 sequence (whole entry) with N409S

[8] = target: T1, Lysosomal acid glucosylceramidase (Homo sapiens); experiment: Binding affinity to recombinant Gcase assessed as change in melting temperature at 400 uM by fluorescence thermal shift technique
Procedure, shortened: (§2)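 Differential scanning fluorometry on recombinant wild-type GC at 2 μM final with SYPRO Orange, in 150 mM phosphate/citrate pH 4.8. 12-point DMSO dilution series, final 0.1–600 μM, 2% DMSO final; DMSO-only control. Heated 20 to 95 °C at 0.1 °C/s. Fluorescence read at 490 nm excitation, 575 nm emission. Tm derived from melt curves; shift is relative to the protein-only control.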

[9] = target: T1, Lysosomal acid glucosylceramidase (Homo sapiens); remark: listed apart in the source
[10] = target: T1, Lysosomal acid glucosylceramidase (Homo sapiens); remark: listed apart in the source
[11] = target: T1, Lysosomal acid glucosylceramidase (Homo sapiens); remark: listed apart in the source
[12] = Inhibition of alpha-galactosidase
[13] = target: T1, Lysosomal acid glucosylceramidase (Homo sapiens); experiment: Binding affinity to recombinant Gcase assessed as change in melting temperature at 300 uM by fluorescence thermal shift technique; procedure, shortened: as §2
[14] = test system: T2, Lysosomal acid glucosylceramidase (Homo sapiens), P04062 [N409S]; experiment: Activity at recombinant Gcase N370S mutant in human spleen homogenates assessed as hydrolysis of 4-MU-beta-D-glucose at 50 uM; format: tissue-based
Procedure, shortened: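 Enzyme source: human spleen homogenate, 27 μg/well, in 50 mM citric acid/K2PO4 buffer pH 5 with 0.01% Tween20. Compound pin-transferred and preincubated 5 min at room temperature. Substrate 4MU-β-glc at 1 mM final, 45 min at 37 °C. Stopped with 1 M NaOH/1 M glycine pH 10. Fluorescence read at 365 nm excitation, 440 nm emission.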

[15] = target: T1, Lysosomal acid glucosylceramidase (Homo sapiens); experiment: Binding affinity to recombinant Gcase assessed as change in melting temperature at 500 uM by fluorescence thermal shift technique; procedure, shortened: as §2
[16] = target: T1, Lysosomal acid glucosylceramidase (Homo sapiens); experiment: Increase of GCase trafficking to lysosomes in human fibroblast cells assessed as colocalization of Gcase with Lamp2 at 5 uM after 5 days by immunofluorescence method; format: cell-based; procedure, shortened: as §1
[17] = test system: T2, Lysosomal acid glucosylceramidase (Homo sapiens), P04062 [N409S]; experiment: Increase of GCase N370S mutant trafficking to lysosomes in human fibroblast cells assessed as colocalization of Gcase with Lamp2 at 5 uM after 5 days by immunofluorescence method; format: cell-based; procedure, shortened: as §1
[18] = target: T1, Lysosomal acid glucosylceramidase (Homo sapiens); experiment: Binding affinity to recombinant Gcase assessed as change in melting temperature at 600 uM by fluorescence thermal shift technique; procedure, shortened: as §2

Activity [4]	Activity [12]	Activity [14]	SMILES	other results
inactive	inactive		O=S(=O)(c1ccc2ccccc2c1)N1CCN(c2nc(-c3cccs3)nc3ccccc23)CC1	Activity [1]: Active; ΔTm [2]: -1.33 °C; ΔTm [3]: 10.8 °C; ΔTm [5]: 4.35 °C; ΔTm [6]: 1.6 °C; Activity [7]: Active; ΔTm [8]: 19.9 °C; ΔTm [9]: 14.5 °C; ΔTm [10]: -0.19 °C; ΔTm [11]: 17.3 °C; ΔTm [13]: 19.8 °C
inactive	inactive		Cc1ccc(S(=O)(=O)N2CCN(c3nc(-c4cccs4)nc4ccccc34)CC2)cc1	ΔTm [2]: 0.03 °C; ΔTm [3]: 5.18 °C; ΔTm [5]: 0.84 °C; ΔTm [6]: -1.4 °C; ΔTm [9]: 9.89 °C; ΔTm [10]: -0.09 °C; ΔTm [11]: 11 °C
inactive	inactive	inactive	O=S(=O)(c1ccc(Cl)cc1)N1CCN(c2nc(-c3cccc(Br)c3)nc3ccccc23)CC1	
inactive	inactive	inactive	CN1CCN(c2nc(-c3cccs3)nc3ccccc23)CC1	
inactive	inactive	inactive	CCN1CCN(c2nc(-c3cccs3)nc3ccccc23)CC1	
inactive	inactive	inactive	Cc1ccc(S(=O)(=O)N2CCN(c3nc(-c4ncccn4)nc4ccccc34)CC2)cc1	
inactive	inactive	inactive	Cc1ccc(S(=O)(=O)N2CCN(c3nc(-c4cccs4)nc4c3ncn4COC(=O)C(C)(C)C)CC2)cc1	
inactive	inactive	inactive	Cc1ccc(S(=O)(=O)N2CCC(c3nc(-c4cccs4)nc4ccccc34)CC2)cc1	
inactive	inactive		OC[C@H]1CNC[C@@H](O)[C@@H]1O	ΔTm [15]: 8.75 °C; Activity [1]: Active; ΔTm [2]: 0.4 °C; ΔTm [3]: 6.72 °C; ΔTm [5]: 5.5 °C; Activity [7]: Active; ΔTm [8]: 9.56 °C; ΔTm [9]: 7.94 °C; ΔTm [10]: 1.16 °C; ΔTm [11]: 8.25 °C; ΔTm [13]: 8.98 °C
inactive	inactive	inactive	Cc1ccc(S(=O)(=O)N2CCN(c3nc(-c4cccs4)nc4[nH]cnc34)CC2)cc1	
inactive	inactive	inactive	Cc1ccc(S(=O)(=O)N2CCN(c3nc(-c4cncnc4)nc4ccccc34)CC2)cc1	
inactive	inactive	inactive	Cc1ccc(S(=O)(=O)N2CCN(c3nc(C(N)=O)nc4ccccc34)CC2)cc1	
inactive	inactive		O=S(=O)(c1ccc2c(c1)OCCO2)N1CCN(c2nc(-c3cccs3)nc3ccccc23)CC1	ΔTm [15]: 23.4 °C; Activity [16]: Active; ΔTm [2]: 0.37 °C; ΔTm [3]: 13.3 °C; ΔTm [5]: 11.7 °C; ΔTm [6]: 5.39 °C; ΔTm [8]: 22.8 °C; ΔTm [9]: 19.3 °C; ΔTm [10]: 0.24 °C; ΔTm [11]: 20.7 °C; Activity [17]: Active; ΔTm [18]: 24.3 °C; ΔTm [13]: 22.8 °C
inactive	inactive	inactive	O=S(=O)(c1ccc(Cl)cc1)N1CCN(c2nc(-c3ccc(F)cc3)nc3cc(Cl)ccc23)CC1	
inactive	inactive		COc1ccccc1S(=O)(=O)N1CCN(c2nc(-c3cccs3)nc3ccccc23)CC1	ΔTm [15]: 7.69 °C; Activity [16]: Active; ΔTm [2]: 0.6 °C; ΔTm [3]: -0.76 °C; ΔTm [5]: -0.01 °C; ΔTm [8]: 8.09 °C; ΔTm [9]: 3.97 °C; ΔTm [10]: 0.55 °C; ΔTm [11]: 6.86 °C; Activity [17]: Active; ΔTm [13]: 7.48 °C
inactive	inactive	inactive	O=S(=O)(c1ccc(F)cc1)N1CCN(c2nc(-c3cccc(Br)c3)nc3ccccc23)CC1	
inactive	inactive	inactive	CCCN1CCN(c2nc(-c3cccs3)nc3ccccc23)CC1	
inactive	inactive	inactive	O=S(=O)(c1ccc(Cl)cc1)N1CCN(c2nc(-c3ccc(Cl)cc3)nc3ccccc23)CC1	
inactive	inactive	inactive	Cc1ccc(S(=O)(=O)N2CCN(c3nc(-c4ccc(F)cc4)nc4cc(Cl)ccc34)CC2)cc1	
inactive	inactive	inactive	Cc1ccc(S(=O)(=O)N2CCN(c3nc(-c4cccs4)cc4ccccc34)CC2)cc1	
inactive	inactive	inactive	O=S(=O)(c1ccc(F)cc1)N1CCN(c2nc(-c3cccs3)nc3cc(Cl)ccc23)CC1	
